Legend:
[1] = melting temperature; fluorescence melt of hairpins on a sequencing array, two-state fit, raised by 9.35 °C to match UV melts; conditions: sodium 0.088 M
How it was run: (§1)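 With Cy3 and quencher oligos annealed, library hairpins on a sequenced MiSeq flow cell were imaged for Cy3 fluorescence in 50 mM Na-HEPES pH 8.0, 25 mM NaCl, in 2.5 °C steps up to 60 °C. Melting temperature and folding enthalpy were derived from bootstrapped two-state fits of signals normalised to pre-quench Cy3 and to control constructs. Four replicates were combined by inverse variance, with fitted temperatures raised by 9.35 °C to match UV melts.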

[2] = folding enthalpy; higher = less favourable; fluorescence melt of hairpins on a sequencing array, two-state fit; conditions: sodium 0.088 M
How it was run: as §1

Row | Sequence | Tm [1] | folding enthalpy [2]
1 | GGCTGGGGAAACCCGGTC (.(.(((....))).).) | 46.1 °C | -28.5 kcal/mol
2 | GGCTGTCCGAAAGGAGCC (((..(((....)))))) | 47.4 °C | -25.1 kcal/mol
3 | GGCTGTCGAAAGACCGCC (((.(((....))).))) | 56.6 °C | -36.6 kcal/mol
4 | GGCTGTCGAAAGACTGCC (((.(((....))).))) | 63 °C | -41.2 kcal/mol
5 | GGCTGTGCGAAAGCAGCC (((..(((....)))))) | 57.5 °C | -27.1 kcal/mol
6 | GGCTGTGGAAACACGGTC (.(.(((....))).).) | 44.4 °C | -28.1 kcal/mol
7 | GGCTTAGGAAACTAAGCC (((((((....))))))) | 62.9 °C | -48.5 kcal/mol
8 | GGCTTCCGAAAGGATGCC (((.(((....))).))) | 62 °C | -48.9 kcal/mol
9 | GGCTTCGAAAGAACCGCC ((((((....)))..))) | 47.4 °C | -21.1 kcal/mol
10 | GGCTTCGAAAGAACGGCC ((((((....)))..))) | 43 °C | -27.9 kcal/mol
11 | GGCTTCGAAAGAAGCGCC ((((((....)))..))) | 57 °C | -9.54 kcal/mol
12 | GGCTTCGAAAGAAGGGCC ((((((....)))..))) | 40.4 °C | -19.6 kcal/mol
13 | GGCTTCGGAAACGAGGTC (.(.(((....))).).) | 39.3 °C | -26.3 kcal/mol
14 | GGCTTGGAAACAAGCC ((((((....)))))) | 66.6 °C | -31.2 kcal/mol
15 | GGCTTGGCGAAAGCCGCC (((..(((....)))))) | 68.8 °C | -16.6 kcal/mol
16 | GGCTTGGGAAACCAGGCC (((.(((....))).))) | 56.1 °C | -49 kcal/mol
17 | GGCTTTGGAAACAAAGTC (.(((((....))))).) | 48.9 °C | -39.8 kcal/mol
18 | GGCTTTGGAAACAAGGCC (((.(((....))).))) | 51.6 °C | -40.5 kcal/mol
19 | GGCTTTGGAAACGAAGTC (.(((.(....).))).) | 34.7 °C | -14.7 kcal/mol
20 | GGGAAACGAAAGTTCCCC (((.(((....))).))) | 51 °C | -30.6 kcal/mol
21 | GGGAAAGGAAACTCTCCC ((((.((....)).)))) | 30.2 °C | -17.2 kcal/mol
22 | GGGAACCGAAAGGTCCCC (((.(((....))).))) | 58.1 °C | -25.4 kcal/mol
23 | GGGAACCGAAAGGTGCCC (((.(((....))).))) | 64.3 °C | -41.4 kcal/mol

Row | Sequence | Tm [1] | folding enthalpy [2]
24 | GGGAACGAAAGTTACCCC ((((((....)))..))) | 53.4 °C | -20.2 kcal/mol
25 | GGGAACGAAAGTTTGCCC ((((((....)))..))) | 31.8 °C | -20.8 kcal/mol
26 | GGGAACGCGAAAGCGCCC (((..(((....)))))) | 46.5 °C | -16.4 kcal/mol
27 | GGGAAGGGAAACCCTCCC ((((.((....)).)))) | 46.8 °C | -28.1 kcal/mol
28 | GGGAAGGGAAACCTTCTC (.(((((....))))).) | 46.6 °C | -23.8 kcal/mol
29 | GGGAAGGGAAACTTTCCC (((((.(....).))))) | 45.5 °C | -26 kcal/mol
30 | GGGAAGTCGAAAGACCCC (((..(((....)))))) | 44.8 °C | -22.7 kcal/mol
31 | GGGAATACGAAAGTACCC (((..(((....)))))) | 33.9 °C | -23 kcal/mol
32 | GGGAATCCGAAAGGACCC (((..(((....)))))) | 38.1 °C | -18.1 kcal/mol
33 | GGGAATGGAAACATTCCC (((((((....))))))) | 62 °C | -54.2 kcal/mol
34 | GGGAATGGAAACGTTCCC (((((.(....).))))) | 50.6 °C | -38 kcal/mol
35 | GGGACACCGAAAGGTCCC (((..(((....)))))) | 51.4 °C | -27.7 kcal/mol
36 | GGGACCCGAAAGGGACCC (((.(((....))).))) | 67 °C | -31.1 kcal/mol
37 | GGGACCGAAAGGTACCC ((((((....))).))) | 64.1 °C | -18.9 kcal/mol
38 | GGGACCGAAAGGTGACCC ((((((....)))..))) | 45.6 °C | -17.6 kcal/mol
39 | GGGACCGAAAGGTTTCCC ((((((....)))..))) | 42.5 °C | -18.6 kcal/mol
40 | GGGACCGGAAACGATCCC ((((.((....)).)))) | 50.8 °C | -45.8 kcal/mol
41 | GGGACGGCGAAAGCCCCC (((..(((....)))))) | 42.3 °C | -14.8 kcal/mol
42 | GGGACGGGAAACCACCCC (((..((....))..))) | 32.1 °C | -18.4 kcal/mol
43 | GGGACTCGAAAGAGCCCC (((.(((....))).))) | 57.1 °C | -34.6 kcal/mol
44 | GGGACTGGAAACAGCCCC (((.(((....))).))) | 51.9 °C | -35.3 kcal/mol
45 | GGGACTTCGAAAGAACCC (((..(((....)))))) | 29.8 °C | -5.69 kcal/mol
46 | GGGAGACGAAAGTCACCC (((.(((....))).))) | 58.2 °C | -31.5 kcal/mol

Row | Sequence | Tm [1] | folding enthalpy [2]
47 | GGGAGACGAAAGTCCCC (((.(((....)))))) | 56.4 °C | -35.5 kcal/mol
48 | GGGAGCCGAAAGGCCCC (((.(((....)))))) | 69 °C | -20.1 kcal/mol
49 | GGGAGCCGAAAGGCCCCC (((.(((....))).))) | 65.9 °C | -21.3 kcal/mol
50 | GGGAGCGAAAGCTATCCC ((((((....)))..))) | 48 °C | -16.6 kcal/mol
51 | GGGAGCGAAAGCTTACCC ((((((....)))..))) | 42.5 °C | -16.9 kcal/mol
52 | GGGAGCGAAAGCTTCCC ((((((....))).))) | 61.7 °C | -20.5 kcal/mol
53 | GGGAGCGAAAGCTTTCCC ((((((....)))..))) | 40.4 °C | -16.3 kcal/mol
54 | GGGAGCGCGAAAGCGCCC (((..(((....)))))) | 58.6 °C | -10.1 kcal/mol
55 | GGGAGCGGAAACACTCCC (((((.(....).))))) | 50.8 °C | -37.7 kcal/mol
56 | GGGAGCGGAAACGCTTCC ((.((((....)))).)) | 61.4 °C | -33.7 kcal/mol
57 | GGGAGGCGAAAGCCCCCC (((.(((....))).))) | 64.8 °C | -17.2 kcal/mol
58 | GGGAGTGGAAACACTTCC ((.((((....)))).)) | 50.5 °C | -36.2 kcal/mol
59 | GGGATACCGAAAGGTCCC (((..(((....)))))) | 45.2 °C | -17.4 kcal/mol
60 | GGGATATCGAAAGATCCC (((..(((....)))))) | 43.4 °C | -27.9 kcal/mol
61 | GGGATCCGAAAGGACCCC (((.(((....))).))) | 59.1 °C | -35.2 kcal/mol
62 | GGGATCGAAAGATAGCCC ((((((....)))..))) | 32.4 °C | -17.3 kcal/mol
63 | GGGATCGAAAGATTCCC ((((((....))).))) | 51 °C | -25 kcal/mol
64 | GGGATCGGAAACGATTCC ((.((((....)))).)) | 53.5 °C | -40.7 kcal/mol
65 | GGGATCGGAAACGGTTCC ((.(.((....)).).)) | 40.9 °C | -35.7 kcal/mol
66 | GGGATGCCGAAAGGCCCC (((..(((....)))))) | 46.6 °C | -15.6 kcal/mol
67 | GGGATGCGAAAGCACCCC (((.(((....))).))) | 61.4 °C | -27.7 kcal/mol
68 | GGGATTCGAAAGAAACCC (((.(((....))).))) | 50.6 °C | -48.4 kcal/mol

From the array DNA melting data of Ke et al. (doi:10.1101/2024.01.08.574731)
